The term IC50 denotes the midpoint of a concentration-inhibition curve. One may read the inhibition as the drop in the measured response relative to a control, in per cent.

The test system of one experiment is HeLa. Put plainly: Antiproliferative activity against human HeLa cells after 2 days. The format is functional, cell-based. The following applies: 48 h. Put shortly:
(§1)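 Cells suspended at 300,000–500,000 cells/mL of culture medium and mixed 1:1 with dilutions of compound. Incubated 2 days at 37 °C, then cell number counted with a Coulter counter. IC50 is the concentration giving 50% inhibition of proliferation. Values are means from dose–response curves of at least three independent experiments.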

For a further experiment, the species on record is Bos taurus. Nature of the experiment: Displacement of [3H]colchicine from bovine brain tubulin at 1 uM. Put shortly: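 Bovine brain tubulin (1 µM) incubated with compound at 1 µM and [³H]colchicine at 5 µM. Result is reported as percent inhibition of colchicine binding.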
Background: Loss of bound radioactivity is the signal in a displacement assay; it reports binding, not function.

The next experiment deals with FM3A. Put plainly: Antiproliferative activity against mouse FM3A cells after 2 days. Format: functional, cell-based. Particulars: 48 h. The procedure, abridged:
as §1

The subject of experiment [1] is K562. Nature of the experiment: Cell cycle arrest in human K562 cells assessed as accumulation at G2/M phase at 4.0 uM after 24 hrs by flow cytometry. Format: functional. Background: In flow cytometry, cells or beads pass a laser one at a time.
Experiment [2] relates to K562. Put plainly: Cell cycle arrest in human K562 cells assessed as accumulation at S phase at 4.0 uM after 24 hrs by flow cytometry. The format is functional.
The next experiment relates to CCRF-CEM. Nature of the experiment: Antiproliferative activity against human CEM cells after 2 days. Format: functional, cell-based. The following applies: 48 h. Put shortly: as §1
In a further experiment the test system is MOLT-4. Nature of the experiment: Antiproliferative activity against human MOLT4 cells after 2 days. The format is functional, cell-based. The following applies: MOLT-4, 48 h. The procedure, abridged:
as §1

The test system of a further experiment is L1210. Put plainly: Antiproliferative activity against mouse L1210 cells after 2 days. Format: functional, cell-based. The following applies: L1210, 48 h. Put shortly: as §1
Experiment [3] is described as follows: Inhibition of bovine brain tubulin polymerization for 20 mins. On the set-up: species or system Bos taurus. Put shortly: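 Bovine brain tubulin (10 µM) preincubated with varying compound concentrations in glutamate buffer at 30 °C, then cooled to 0 °C. GTP added and mixtures warmed to 30 °C in cuvettes while assembly was followed by turbidity. IC50 is the concentration that halves the extent of assembly after 20 min.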

For experiment [4], the system named is K562. Nature of the experiment: Cell cycle arrest in human K562 cells assessed as accumulation at G0/G1 phase at 4.0 uM after 24 hrs by flow cytometry. Format: functional.

With `COc1cc(C(=O)c2ccc(-c3ccccc3C)s2)cc(OC)c1OC`, the IC50 with HeLa amounted to 1600 nM; with FM3A, 2100 nM; in the experiment with CCRF-CEM, 1200 nM; with MOLT-4 it was 600 nM; with L1210, 2200 nM; in [3], 1700 nM. Besides, the inhibition in the experiment listed under Bos taurus was found to be 49%. Moreover, the Activity in the experiment with K562 [1] was determined as 85%; in the experiment with K562 [2] it was 23%; with K562 [4] it was 15%.
